Experimental data from ChEMBL document CHEMBL1139172, “Identification, synthesis, and biological evaluation of novel pyrazoles as low molecular weight luteinizing hormone receptor agonists” (Bioorg Med Chem Lett, 2007).

What was measured:
[1] = molecular target: T1, Lutropin-choriogonadotropic hormone receptor (Homo sapiens, UniProt P22888); assay: Agonist activity at human LH receptor expressed in CHO cells assessed as production of cAMP after 60 mins by SPA relative to luteinizing harmone; type: functional, cell-based
T1 sequence (P22888 whole entry): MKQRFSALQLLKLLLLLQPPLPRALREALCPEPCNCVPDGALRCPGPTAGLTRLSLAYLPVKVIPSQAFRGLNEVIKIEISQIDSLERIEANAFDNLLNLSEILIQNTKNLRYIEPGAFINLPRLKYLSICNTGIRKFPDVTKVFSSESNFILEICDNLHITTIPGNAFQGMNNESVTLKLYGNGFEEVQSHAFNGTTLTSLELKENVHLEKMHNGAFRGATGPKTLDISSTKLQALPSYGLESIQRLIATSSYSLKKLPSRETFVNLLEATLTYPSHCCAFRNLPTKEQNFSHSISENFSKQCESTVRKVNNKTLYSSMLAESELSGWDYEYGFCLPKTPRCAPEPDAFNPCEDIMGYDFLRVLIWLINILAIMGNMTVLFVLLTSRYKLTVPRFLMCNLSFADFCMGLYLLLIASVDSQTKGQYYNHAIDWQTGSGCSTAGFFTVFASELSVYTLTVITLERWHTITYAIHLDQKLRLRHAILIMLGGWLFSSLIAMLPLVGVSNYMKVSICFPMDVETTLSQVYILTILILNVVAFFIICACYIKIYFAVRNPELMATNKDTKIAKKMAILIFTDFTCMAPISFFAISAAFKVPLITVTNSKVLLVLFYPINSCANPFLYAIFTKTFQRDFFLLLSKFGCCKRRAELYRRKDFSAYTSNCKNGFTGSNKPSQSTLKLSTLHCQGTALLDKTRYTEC

[2] = molecular target: Lutropin-choriogonadotropic hormone receptor (Rattus norvegicus) (UniProt P16235); assay: Efficacy at LH receptor in Sprague-Dawley rat Leydig cells assessed as production of testosterone after 3 hrs; type: cell-based
Chain of Lutropin-choriogonadotropic hormone receptor (Rattus norvegicus) (P16235 whole entry): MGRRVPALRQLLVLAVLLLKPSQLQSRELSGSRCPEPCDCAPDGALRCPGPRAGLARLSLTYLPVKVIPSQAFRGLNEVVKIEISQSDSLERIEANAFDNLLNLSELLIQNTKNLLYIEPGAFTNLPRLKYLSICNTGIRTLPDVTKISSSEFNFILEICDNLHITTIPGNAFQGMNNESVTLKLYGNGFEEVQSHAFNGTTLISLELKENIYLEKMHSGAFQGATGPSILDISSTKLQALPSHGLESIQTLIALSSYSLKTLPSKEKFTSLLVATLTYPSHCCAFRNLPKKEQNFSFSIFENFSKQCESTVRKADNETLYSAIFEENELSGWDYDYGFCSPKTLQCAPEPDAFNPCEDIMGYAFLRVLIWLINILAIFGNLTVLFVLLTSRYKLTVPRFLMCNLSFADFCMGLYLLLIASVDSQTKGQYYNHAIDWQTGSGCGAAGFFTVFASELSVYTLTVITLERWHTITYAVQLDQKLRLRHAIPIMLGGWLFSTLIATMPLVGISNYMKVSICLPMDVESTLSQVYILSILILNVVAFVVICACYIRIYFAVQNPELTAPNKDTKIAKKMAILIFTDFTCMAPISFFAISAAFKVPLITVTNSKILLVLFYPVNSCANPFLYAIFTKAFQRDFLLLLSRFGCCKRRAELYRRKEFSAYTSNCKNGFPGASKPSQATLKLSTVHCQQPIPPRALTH
How it was run: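 Leydig cells from male Sprague–Dawley rats aged 21–40 days. Decapsulated testis digested 15 min at 37 °C, 5% CO2, in phenol red-free DMEM/F12 with 0.1% collagenase. Washed cells plated at 350,000/well in phenol red-free DMEM/F12 with 0.1% BSA and stimulated 3 h. After centrifugation, medium testosterone measured by ELISA. ED50 and efficacy derived.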

Rattus norvegicus = assay: Induction of testosterone in Sprague-Dawley rat at 4 to 32 mg/kg, ip by radioimmunoassay; type: functional, organism-based
How it was run: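 Adult Sprague–Dawley rats implanted subcutaneously in the scapular region on day 1 with a 7-day slow-release pellet of 7.5 mg diethylstilbestrol. Two days later, ip injection of 0, 4, 16 or 32 mg/kg; 3 rats per group. Blood taken by retro-orbital plexus 2 h after dosing; serum frozen at -80 °C. Testosterone measured by ELISA (legend says radioimmunoassay), with standard deviations.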

[3] = molecular target: T1, Lutropin-choriogonadotropic hormone receptor; assay: Agonist activity at human LH receptor expressed in CHO cells assessed as production of cAMP after 60 mins by SPA; type: functional, cell-based

Structure (SMILES)	Activity [1] [%]	ED50 [2] [nM]	Efficacy [2] [%]	EC50 [3] [nM]	Activity (Rattus norvegicus)
CC(C)(C)c1ccc(-n2nc(-c3cc4ccccc4cn3)cc2-c2cccc(C(=O)N[C@@H](Cc3ccc(O)cc3)C(N)=O)c2)cc1	19			500	
CC(C)(C)Oc1ccc(C[C@H](NC(=O)CCCCc2cc(-c3cccnc3)nn2-c2ccc(C(C)(C)C)cc2)C(N)=O)cc1	72			12100	
CC(C)(C)c1ccc(-n2nc(CCCCC(=O)N[C@@H](Cc3ccc(O)cc3)C(N)=O)cc2-c2ccncc2)cc1				2300	
CC(C)(C)c1ccc(-n2nc(-c3ccncc3)cc2NCCCC(=O)N[C@@H](Cc2ccc(O)cc2)C(N)=O)cc1				> 100000	
CC(C)(C)c1ccc(-n2nc(-c3cccnc3)cc2CCC(=O)N[C@@H](Cc2ccc(O)cc2)C(N)=O)cc1				> 100000	

Now those with a lower EC50 [3], led by results:

Activity [1] [%]	ED50 [2] [nM]	Efficacy [2] [%]	EC50 [3] [nM]	Structure (SMILES)	Activity (Rattus norvegicus)
55			250	CC(C)(C)c1ccc(-n2nc(-c3ccncc3)cc2CCCCC(=O)N[C@@H](Cc2ccc(O)cc2)C(N)=O)cc1	
66			190	CC(C)(C)c1ccc(-n2nc(-c3ccncc3)cc2CCCCC(=O)N[C@H](CC(N)=O)Cc2ccc(O)cc2)cc1	
78			170	CC(C)(C)c1ccc(-n2nc(-c3ccccn3)cc2CCCCCC(=O)N[C@H](C(N)=O)c2ccc(O)cc2)cc1	
41			150	CC(C)(C)c1ccc(-n2nc(-c3ccccn3)cc2CCCCCC(=O)N[C@@H](Cc2cccc(O)c2)C(N)=O)cc1	
45			80	CC(C)(C)c1ccc(-n2nc(-c3cccnc3)cc2CCCCC(=O)NCCc2ccc(O)cc2)cc1	
70	1310	78	20	CC(C)(C)c1ccc(-n2nc(-c3cccnc3)cc2CCCCC(=O)N[C@@H](Cc2ccc(O)cc2)C(N)=O)cc1	Dose-dependent effect
